Measurements as given in ChEMBL document CHEMBL4706633, “Design, Synthesis, and Biological Evaluation of a Series of Oxazolone Carboxamides as a Novel Class of Acid Ceramidase Inhibitors” (J Med Chem, 2020).
The source made the active and inactive calls. The rule behind the calls is not given here.

How the values were obtained:
[1] = Cmax in C57BL/6 mouse at 10 mg/kg, po measured up to 4 hrs by LC/MS-MS analysis; format: ADME, organism-based; set-up: route oral, dose 10 mg/kg, time <=4; conditions: in vivo
Method in brief: (§1)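 C57BL/6 mice were dosed intravenously at 3 mg/kg or orally at 10 mg/kg. Plasma PK parameters were derived per route: clearance, Vdss and t1/2 after i.v. dosing, and tmax, Cmax, t1/2 and AUC after oral dosing. Oral bioavailability F was estimated from the oral and i.v. exposures.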

[2] = Oral bioavailability in C57BL/6 mouse at 10 mg/kg measured up to 4 hrs by LC/MS-MS analysis; format: ADME, organism-based; conditions: in vivo; method in brief: as §1
[3] = target: T1, Acid ceramidase (Homo sapiens) (UniProt Q13510); assay: Inhibition of acid ceramidase in human SH-SY5Y cells assessed as reduction in sphingosine level at 10 uM incubated for 1 to 6 hrs by LC-MS analysis; format: cell-based; conditions: time 1-6 hrs
T1 sequence (whole entry): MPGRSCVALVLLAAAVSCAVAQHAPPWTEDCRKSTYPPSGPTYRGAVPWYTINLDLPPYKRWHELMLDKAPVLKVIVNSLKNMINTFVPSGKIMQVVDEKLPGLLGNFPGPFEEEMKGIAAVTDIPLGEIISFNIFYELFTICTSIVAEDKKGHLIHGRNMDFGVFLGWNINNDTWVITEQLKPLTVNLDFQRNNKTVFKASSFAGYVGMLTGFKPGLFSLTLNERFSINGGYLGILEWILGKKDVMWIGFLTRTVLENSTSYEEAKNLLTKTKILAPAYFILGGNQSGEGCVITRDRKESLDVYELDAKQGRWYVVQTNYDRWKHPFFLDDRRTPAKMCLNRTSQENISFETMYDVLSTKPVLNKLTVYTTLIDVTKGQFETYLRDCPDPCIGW
Method in brief: (§2)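 SH-SY5Y neuroblastoma cultures were treated at 10 μM for 1, 3 or 6 h. Intracellular sphingolipids (Cer, So, SM, HexCer) were then identified and quantified by LC/MS.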

[4] = target: T1, Acid ceramidase (Homo sapiens); assay: Irreversible covalent inhibition of human acid ceramidase using N-lauroyl ceramide incubated for 1 hr by LC/MS analysis
[5] = target: T1, Acid ceramidase (Homo sapiens); assay: Inhibition of acid ceramidase in human SH-SY5Y cells assessed as reduction in sphingosine level at 1 to 10 uM incubated for 3 hrs by LC-MS analysis; format: cell-based; conditions: dose 1-10 µM
Method in brief: (§3)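 SH-SY5Y human neuroblastoma cells were exposed for 3 h at 1, 2.5, 5 or 10 μM. Cellular sphingolipids (Cer species, So, SM, HexCer) were quantified by LC/MS. Data are means ± SEM of at least six determinations, with experiments repeated twice. Significance was taken at p < 0.05.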

SH-SY5Y [6] = assay: Effect on SM (d18:1/16:0) levels in human SH-SY5Y cells at 10 uM incubated for 1 to 6 hrs by LC-MS analysis; format: functional, cell-based; conditions: time 1-6 hrs; method in brief: as §2
[7] = target: T1, Acid ceramidase (Homo sapiens); assay: Inhibition of acid ceramidase in human SH-SY5Y cells assessed as intracellular accumulation of Cer (d18:0/16:0) at 10 uM incubated for 1 to 6 hrs by LC-MS analysis; format: cell-based; conditions: time 1-6 hrs; method in brief: as §2
[8] = Tmax in C57BL/6 mouse at 10 mg/kg, po measured up to 4 hrs by LC/MS-MS analysis; format: ADME, organism-based; conditions: in vivo; method in brief: as §1
[9] = Elimination half life in C57BL/6 mouse at 10 mg/kg, po measured up to 4 hrs by LC/MS-MS analysis; format: ADME, organism-based; conditions: in vivo; method in brief: as §1
SH-SY5Y [10] = assay: Effect on HexCer (d18:1/16:0) levels in human SH-SY5Y cells at 1 to 10 uM incubated for 3 hrs by LC-MS analysis; format: functional, cell-based; conditions: dose 1-10 µM; method in brief: as §3
[11] = target: T1, Acid ceramidase (Homo sapiens); assay: Inhibition of acid ceramidase in human SH-SY5Y cells assessed as intracellular accumulation of Cer (d18:1/16:0) at 10 uM incubated for 1 to 6 hrs by LC-MS analysis; format: cell-based; conditions: time 1-6 hrs; method in brief: as §2
[12] = Kinetic solubility in pH 7.4 PBS buffer at 250 uM incubated for 1 hr by UPLC/MS analysis; format: physicochemical; conditions: read-out: Kinetic_solubility
Method in brief: (§4)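 Kinetic aqueous solubility was measured in PBS, pH 7.4. Metabolic stability was measured as t1/2 in mouse plasma and mouse liver microsomes, with microsomal data also given as % compound remaining at 1 h. Values are means of at least two independent experiments, each in two technical replicates.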

[13] = AUC in C57BL/6 mouse at 10 mg/kg, po measured up to 4 hrs by LC/MS-MS analysis; format: ADME, organism-based; set-up: route oral, dose 10 mg/kg, time <=4; conditions: in vivo; method in brief: as §1
[14] = Elimination half life in C57BL/6 mouse at 3 mg/kg, iv measured up to 4 hrs by LC/MS-MS analysis; format: ADME, organism-based; conditions: in vivo; method in brief: as §1
Acid ceramidase = target: T2, Acid ceramidase (Homo sapiens, UniProt Q13510); assay: Inhibition of human acid ceramidase using Rbm14-12 fluorogenic substrate incubated for 1 hr by fluorescence assay; conditions: read-out: IC50
T2 sequence (Q13510 whole entry): T1 sequence (whole entry)

[15] = target: T1, Acid ceramidase (Homo sapiens); assay: Inhibition of acid ceramidase in human SH-SY5Y cells assessed as intracellular accumulation of Cer (d18:1/16:0) at 1 to 10 uM incubated for 3 hrs by LC-MS analysis; format: cell-based; conditions: dose 1-10 µM; method in brief: as §3
[16] = Clearance in C57BL/6 mouse at 10 mg/kg, po measured up to 4 hrs by LC/MS-MS analysis; format: ADME, organism-based; conditions: in vivo
[17] = Volume of distribution at steady state in C57BL/6 mouse at 3 mg/kg, iv measured up to 4 hrs by LC/MS-MS analysis; format: ADME, organism-based; conditions: in vivo; method in brief: as §1
[18] = Half life in mouse plasma at 2 uM by LC/MS-MS analysis; format: ADME, cell-free; method in brief: as §4
[19] = Stability in mouse liver microsomes at 4.6 uM in presence of NADPH after 60 mins by LC/MS-MS analysis; format: ADME, Microsome; conditions: read-out: Stabilty; method in brief: as §4
[20] = Volume of distribution at steady state in C57BL/6 mouse at 10 mg/kg, po measured up to 4 hrs by LC/MS-MS analysis; format: ADME, organism-based; conditions: in vivo
[21] = target: T1, Acid ceramidase (Homo sapiens); assay: Inhibition of acid ceramidase in human SH-SY5Y cells assessed as reduction in sphingolipid levels at 1 to 10 uM incubated for 3 hrs by LC-MS analysis; format: cell-based; conditions: dose 1-10 µM; method in brief: as §3
[22] = Half life in mouse liver microsomes at 4.6 uM in presence of NADPH by LC/MS-MS analysis; format: ADME, Microsome; method in brief: as §4
SH-SY5Y [23] = assay: Effect on SM (d18:1/16:0) levels in human SH-SY5Y cells at 1 to 10 uM incubated for 3 hrs by LC-MS analysis; format: functional, cell-based; conditions: dose 1-10 µM; method in brief: as §3
[24] = target: T3, N-acylethanolamine-hydrolyzing acid amidase (Homo sapiens) (UniProt Q02083); assay: Inhibition of human NAAA up to 125 uM; conditions: dose microM <=125
T3 sequence (whole entry): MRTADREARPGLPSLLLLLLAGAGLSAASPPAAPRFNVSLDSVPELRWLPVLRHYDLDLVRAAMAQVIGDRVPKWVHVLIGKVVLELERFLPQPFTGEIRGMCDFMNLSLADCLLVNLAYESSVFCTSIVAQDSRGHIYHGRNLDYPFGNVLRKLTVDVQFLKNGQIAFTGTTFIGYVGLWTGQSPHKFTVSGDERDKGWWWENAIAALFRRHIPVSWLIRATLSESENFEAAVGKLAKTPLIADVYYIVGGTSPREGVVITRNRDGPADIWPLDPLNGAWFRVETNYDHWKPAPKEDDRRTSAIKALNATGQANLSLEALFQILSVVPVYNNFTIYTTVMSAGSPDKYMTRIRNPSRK

[25] = target: T1, Acid ceramidase (Homo sapiens); assay: Inhibition of acid ceramidase in human SH-SY5Y cells assessed as reduction in sphingolipid levels at 10 uM incubated for 1 to 6 hrs by LC-MS analysis; format: cell-based; conditions: time 1-6 hrs, TDE = time-dependent effect; method in brief: as §2
[26] = target: T1, Acid ceramidase (Homo sapiens); assay: Inhibition of acid ceramidase in human SH-SY5Y cells assessed as intracellular accumulation of Cer (d18:0/16:0) at 1 to 10 uM incubated for 3 hrs by LC-MS analysis; format: cell-based; conditions: dose 1-10 µM; method in brief: as §3
SH-SY5Y [27] = assay: Effect on HexCer (d18:1/16:0) levels in human SH-SY5Y cells at 10 uM incubated for 1 to 6 hrs by LC-MS analysis; format: functional, cell-based; conditions: time 1-6 hrs; method in brief: as §2
[28] = AUC in C57BL/6 mouse at 3 mg/kg, iv measured up to 4 hrs by LC/MS-MS analysis; format: ADME, organism-based; set-up: route intravenous, dose 3 mg/kg, time <=4; conditions: in vivo

Cmax [1]: 278 ng/mL
F [2]: 40%
inhibition [3]: Active
inhibition [4]: Active
inhibition [5]: Dose-dependent effect
inhibition [7]: Active
Tmax [8]: 0.5 h
beta t1/2 [9]: 2.45 h
inhibition [11]: Active
solubility kinetic at 1 h, 250 µM [12]: > 250 µM
AUC [13]: 42525 ng·min/mL
beta t1/2 [14]: 1.98 h
IC50 (Acid ceramidase): 129 nM
inhibition [15]: Dose-dependent effect
CL/F [16]: 155 mL/min/kg
Vdss [17]: 12.426 L/kg
t1/2 [18]: 1.83 h
remaining at 1 h, 4.6 µM [19]: 74%
Vdss [20]: 32.877 L/kg
inhibition [21]: Dose-dependent effect
t1/2 [22]: > 1 h
inhibition [24]: inactive
inhibition [25]: Tde
inhibition [26]: Dose-dependent effect
AUC [28]: 31978 ng·min/mL
SMILES: CCCCCNC(=O)n1cc(-c2ccc(F)cc2C2CCN(C)CC2)oc1=O
Activity (SH-SY5Y [6]): inactive
Activity (SH-SY5Y [10]): inactive
Activity (SH-SY5Y [23]): inactive
Activity (SH-SY5Y [27]): inactive
